57 sequences from the array DNA melting data of Ke et al. (doi:10.1101/2024.01.08.574731) can be followed below.

Data set [1] in a line: melting temperature; fluorescence melt of hairpins on a sequencing array, two-state fit, raised by 9.35 °C to match UV melts. To be noted: sodium 0.088 M. An outline of the steps:
(§1)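 Folding enthalpy and melting temperature were estimated with bootstrapped two-state fits and combined across four replicates by inverse-variance weighting, with fitted temperatures raised by 9.35 °C to match UV melts. The data were Cy3 fluorescence of library hairpins, with annealed Cy3 and quencher oligos, on a sequenced MiSeq flow cell in 50 mM Na-HEPES pH 8.0, 25 mM NaCl, imaged in 2.5 °C steps up to 60 °C and normalised to pre-quench Cy3 and control constructs.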

The nature of data set [2]: folding enthalpy; higher = less favourable; fluorescence melt of hairpins on a sequencing array, two-state fit. To be noted: sodium 0.088 M. The method in brief:
as §1

For GATCATAGGCATGATC ((((((....)))))), the Tm in data set [1] amounted to 48.5 °C. Besides, the folding enthalpy in data set [2] was -32.4 kcal/mol.
In the same order, the values of GATCATAGGTATGATC ((((((....)))))) are 49.1 °C and -40.5 kcal/mol.
For GATCATATAGATGATC ((((((....)))))), in that order: 45.6 °C and -36.2 kcal/mol.
For GATCATCACGATGATC ((((((....)))))), in that order: 51.8 °C and -42.6 kcal/mol.
Regarding GATCATCATATGATC ((((((...)))))), the Tm in data set [1] amounted to 47.2 °C. In addition, the folding enthalpy in data set [2] is -35.5 kcal/mol.
With GATCATCCAGATGATC ((((((....)))))), the Tm in data set [1] stood at 50.3 °C. Also, the folding enthalpy in data set [2] is -37.5 kcal/mol.
For GATCATCCTAATGATC ((((((....)))))), in that order: 49 °C and -35 kcal/mol.
For GATCATCGCCATGATC ((((((....)))))), in that order: 46.3 °C and -35.7 kcal/mol.
For GATCATCGCTATGATC ((((((....)))))), in that order: 47.2 °C and -38.8 kcal/mol.
As to GATCATCTCAATGATC ((((((....)))))), the Tm in data set [1] was determined as 48.9 °C. Moreover, in data set [2], the folding enthalpy is -41.6 kcal/mol.
In the same order, the values of GATCATGAACATGATC ((((((....)))))) are 54 °C and -41 kcal/mol.
As to GATCATGACAATGATC ((((((....)))))), the Tm in data set [1] turned out to be 56.6 °C. For the same sequence, in data set [2], the folding enthalpy was -40.6 kcal/mol.
In the same order, the values of GATCATGACCATGATC ((((((....)))))) are 55.2 °C and -41.5 kcal/mol.
GATCATGCACATGATC ((((((....)))))): in data set [1], the Tm is 56.3 °C. The folding enthalpy in data set [2] was -41.5 kcal/mol.
For the sequence GATCATGCCTATGATC ((((((....)))))), in data set [1], the Tm is 52.3 °C. In addition, the folding enthalpy in data set [2] was -42.4 kcal/mol.
In the same order, the values of GATCATGCGGATGATC ((((((....)))))) are 47 °C and -34.1 kcal/mol.
For GATCATGGAAACACGATC ((((.((....)).)))), in that order: 33.8 °C and -22.9 kcal/mol.
For GATCATGGAAACATGATC (((((((....))))))), in that order: 56.2 °C and -35.3 kcal/mol.
Consider GATCATGGCATGATC ((((((...)))))), for which the Tm in data set [1] was 51.3 °C. Moreover, the folding enthalpy in data set [2] was -44 kcal/mol.
In the same order, the values of GATCATGGGGATGATC ((((((....)))))) are 46.5 °C and -29.2 kcal/mol.
Turning to GATCATGGTCATGATC ((((((....)))))), the Tm in data set [1] came to 51.8 °C. The folding enthalpy in data set [2] was -38 kcal/mol.
In the same order, the values of GATCATGTCATGATC ((((((...)))))) are 51.3 °C and -32.5 kcal/mol.
Take GATCATGTGAATGATC ((((((....)))))): in data set [1], the Tm was 54.6 °C. Further, in data set [2], the folding enthalpy was -39.3 kcal/mol.
For GATCATGTTATGATC ((((((...)))))), in that order: 50.3 °C and -36.1 kcal/mol.
For GATCATTAAGATGATC ((((((....)))))), in that order: 46.4 °C and -34.8 kcal/mol.
For GATCATTACGATGATC ((((((....)))))), in that order: 48.5 °C and -34.9 kcal/mol.
GATCATTATCATGATC ((((((....)))))): in data set [1], the Tm worked out at 45.8 °C. For the same sequence, the folding enthalpy in data set [2] was -38.9 kcal/mol.
For GATCATTATTATGATC ((((((....)))))), in that order: 47.5 °C and -32.2 kcal/mol.
With GATCATTCAAATGATC ((((((....)))))), in data set [1], the Tm came to 47.3 °C. Moreover, the folding enthalpy in data set [2] is -34 kcal/mol.
In the same order, the values of GATCATTCAATGATC ((((((...)))))) are 47.1 °C and -30.6 kcal/mol.
For GATCATTGGCATGATC ((((((....)))))), in that order: 45.5 °C and -30.3 kcal/mol.
For GATCATTGGTATGATC ((((((....)))))), in that order: 46.3 °C and -31.8 kcal/mol.
With GATCATTGTAATGATC ((((((....)))))), the Tm in data set [1] amounted to 50.3 °C. For the same sequence, the folding enthalpy in data set [2] is -36 kcal/mol.
With GATCATTTACATGATC ((((((....)))))), the Tm in data set [1] came to 46.3 °C. Besides, in data set [2], the folding enthalpy is -35.2 kcal/mol.
For GATCATTTCGATGATC ((((((....)))))), in that order: 49.2 °C and -41.6 kcal/mol.
In the same order, the values of GATCATTTGCATGATC ((((((....)))))) are 46.4 °C and -34.4 kcal/mol.
For GATCCAAACATGGATC ((((((....)))))), in that order: 50.8 °C and -32.7 kcal/mol.
GATCCAAAGTTGGATC ((((((....)))))): in data set [1], the Tm worked out at 49.8 °C. Further, the folding enthalpy in data set [2] is -35.2 kcal/mol.
For GATCCAACATTGGATC ((((((....)))))), in that order: 50 °C and -43.3 kcal/mol.
For GATCCAACTATGGATC ((((((....)))))), in that order: 49.6 °C and -39.6 kcal/mol.
On to GATCCAACTGTGGATC ((((((....)))))), for which the Tm in data set [1] was found to be 49.1 °C. Besides, the folding enthalpy in data set [2] is -32.6 kcal/mol.
For GATCCAAGATGGATC ((((((...)))))), in that order: 49 °C and -34 kcal/mol.
In the same order, the values of GATCCAAGGGTGGATC ((((((....)))))) are 48.4 °C and -32 kcal/mol.
In the same order, the values of GATCCAAGGTTGGATC ((((((....)))))) are 51.4 °C and -37.5 kcal/mol.
On to GATCCAAGTGTGGATC ((((((....)))))), for which the Tm in data set [1] worked out at 50.3 °C. The folding enthalpy in data set [2] was -32.3 kcal/mol.
Turning to GATCCAATGCTGGATC ((((((....)))))), the Tm in data set [1] came out at 49.1 °C. Moreover, the folding enthalpy in data set [2] is -32.5 kcal/mol.
Turning to GATCCAATGGTGGATC ((((((....)))))), the Tm in data set [1] is 48.3 °C. The folding enthalpy in data set [2] is -29.4 kcal/mol.
For GATCCACAGTGGATC ((((((...)))))), in that order: 49.7 °C and -40.5 kcal/mol.
Turning to GATCCACAGTTGGATC ((((((....)))))), in data set [1], the Tm was 49.3 °C. Besides, the folding enthalpy in data set [2] was -41 kcal/mol.
For GATCCACATTTGGATC ((((((....)))))), in that order: 50.7 °C and -36.8 kcal/mol.
In the case of GATCCACCACTGGATC ((((((....)))))), in data set [1], the Tm stood at 49.4 °C. Also, the folding enthalpy in data set [2] is -36.9 kcal/mol.
Take GATCCACCATTGGATC ((((((....)))))): the Tm in data set [1] turned out to be 49.4 °C. For the same sequence, the folding enthalpy in data set [2] is -31.5 kcal/mol.
For GATCCACCCATGGATC ((((((....)))))), in that order: 50.7 °C and -34.2 kcal/mol.
As to GATCCACCGTGGATC ((((((...)))))), the Tm in data set [1] was found to be 48.5 °C. In addition, the folding enthalpy in data set [2] is -37.4 kcal/mol.
In the same order, the values of GATCCACCGTTGGATC ((((((....)))))) are 49.7 °C and -36.5 kcal/mol.
GATCCACCTCTGGATC ((((((....)))))): in data set [1], the Tm was 49 °C. Besides, the folding enthalpy in data set [2] was -33 kcal/mol.
In the same order, the values of GATCCACCTGTGGATC ((((((....)))))) are 63.8 °C and -42.1 kcal/mol.
